EP2 mod: modulates human prostaglandin E2 receptor EP2 signaling. P43116. EP2-expressing cells, cAMP HTRF FRET, PGE2 co-stimulation. induction, % at 25 µM. 260,000 compounds, 0.83% hits. AID 940;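 active = compounds whose cAMP rise, as percent of the full-agonist control response, exceeds 60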;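 note: rat C6 glioma line stably carrying human EP2 under a CMV promoter; the protocol text gives 20 µM as final concentration; 100% = response of wells given 1 µM PGE2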
KLK5 inh: inhibitors of human kallikrein 5. 210,000 compounds, 0.59% hits. inhibition, % at 5 µM. recombinant hK5, fluorogenic AMC substrate cleavage. Q9Y337;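 active = inhibition of 40% or more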;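 note: 0% = enzyme controls without compound and 100% = no-enzyme blanks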
PGE2 EP2 inh: blocks the human prostaglandin E2 receptor EP2; P43116; C6 glioma cells expressing human EP2, cAMP TR-FRET; cells stimulated with saturating PGE2; inhibition, % at 25 µM; 260,000 compounds, 0.52% hits;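 active = percent inhibition above 40 after rounding to a whole number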;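 note: rat C6 glioma host cells with rolipram phosphodiesterase inhibitor present; the protocol text gives 20 µM as final concentration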
FXIIa inh: factor XIIa (human) inhibition; purified FXIIa, Boc-QGR-AMC fluorogenic substrate, 2 h; inhibition, % at 5 µM; 220,000 compounds, 0.3% hits; in the data active = inhibition above about 40%;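 note: 0% = enzyme with no compound and 100% = blank without enzyme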
Target sequence (P00748 20-372 limits assumed): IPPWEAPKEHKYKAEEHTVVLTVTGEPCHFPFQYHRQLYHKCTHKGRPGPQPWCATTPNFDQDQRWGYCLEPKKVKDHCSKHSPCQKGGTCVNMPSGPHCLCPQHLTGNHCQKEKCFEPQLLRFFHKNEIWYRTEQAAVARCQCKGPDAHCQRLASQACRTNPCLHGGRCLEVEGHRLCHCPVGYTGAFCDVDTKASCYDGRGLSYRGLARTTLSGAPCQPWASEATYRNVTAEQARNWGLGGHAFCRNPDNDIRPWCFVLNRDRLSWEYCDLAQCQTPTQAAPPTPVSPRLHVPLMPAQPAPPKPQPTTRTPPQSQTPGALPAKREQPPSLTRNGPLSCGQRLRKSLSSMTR
Target sequence (P00748 373-615 limits assumed): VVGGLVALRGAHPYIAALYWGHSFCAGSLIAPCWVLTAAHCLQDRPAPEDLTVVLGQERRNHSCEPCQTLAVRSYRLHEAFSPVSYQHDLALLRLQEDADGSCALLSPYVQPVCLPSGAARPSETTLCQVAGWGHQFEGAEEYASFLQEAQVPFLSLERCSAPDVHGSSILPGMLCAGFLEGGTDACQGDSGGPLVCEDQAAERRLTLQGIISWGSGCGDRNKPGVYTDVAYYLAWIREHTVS
Thrombin inh: inhibitors of human thrombin; inhibition, % at 5 µM; P00734; 220,000 compounds, 0.26% hits; alpha-thrombin, Boc-VPR-AMC fluorogenic substrate cleavage;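 active = inhibition at or above 40%; inactive = inhibition below 40%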;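 note: 0% = enzyme with no compound and 100% = wells without enzyme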
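Assay system: human alpha-thrombin enzyme. Reagent: Boc-VPR-AMC substrate, 15 µM final. Compound dosing: one concentration per compound, 5 µM, with 0.2% DMSO. Incubation: room-temperature reaction. Technique: AMC fluorescence, 355/460 nm. Measure: % inhibition relative to enzyme controls and enzyme-free blanks.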
FXIa inh 1536: inhibitors of human coagulation factor XIa. P03951. 220,000 compounds, 0.14% hits. AID 798. inhibition, % at 5 µM. purified FXIa, Boc-Glu-Ala-Arg-AMC fluorogenic substrate;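 active = inhibition of at least 40%; inactive = inhibition below 40%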;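 note: fluorescence of freed AMC excited at 355 nm; 0% = enzyme without compound and 100% = no enzyme blank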
Starred values were filed as active, the others as inactive; . = no result given; ! = not active in a repeat. The list is not random: actives were taken first. Their share in the collection is about 2.1%.

SMILES | EP2 mod | KLK5 inh | PGE2 EP2 inh | FXIIa inh | Thrombin inh | FXIa inh 1536
CCOc1ccc(Cn2c(=O)oc3ccc(C)cc32)cc1 | -8.3 | . | 2.9 | . | . | .
CC1CCc2c(sc3nc(C4CC4)n4c(SCC(=O)NCc5ccccc5)nnc4c23)C1 (stereo not given) | 46.5 | . | 14.3 | . | . | .
COC(=O)/C=C1/C(=O)N(C(C)=O)c2ccccc21 | -50.6 | . | 71.0* | . | . | .
CCCc1nc(NC(C)=O)c(C#N)c(-c2ccco2)c1CC | 13.2 | 19.6 | 9.4 | 23.0 | 40.4* | 17.9
COc1cccc(NC(=O)c2cc3cc(OC)ccc3oc2=O)c1 | 4.7 | . | 9.4 | . | . | .
CCn1cc(C(=O)NCc2ccco2)c(=O)c2cc(S(=O)(=O)N3CCCCCC3)ccc21 | -19.3 | -4.0 | 6.3 | 15.9 | 40.8* | -1.8
Cn1c(=O)c2c(nc(N3CCc4ccccc4C3)n2CCSc2ncccn2)n(C)c1=O | -28.3 | . | 9.8 | . | . | .
CO/N=C(\N)c1nonc1N | 7.1 | 21.9 | 11.3 | 24.8 | 16.9 | 57.6*
COc1ccccc1NC(=O)CN1CCN(Cc2ccccc2)CC1 | 8.0 | -4.0 | 8.2 | -9.7 | -10.6 | -9.8
CC(C)NC[C@H](O)c1ccc(O)c(O)c1 | 76.0*! | . | 11.3 | . | . | .
COc1ccc2[nH]c(=O)c(CN(Cc3nnnn3CC3CCCO3)C3CCCC3)cc2c1 (stereo not given) | -15.9 | . | 12.9 | . | . | .
COc1ccc(CC(=O)NNC(=O)COc2ccc3ccccc3c2)cc1 | -76.7 | 1.0 | 102.8* | 10.4 | -1.5 | 4.5
CCCCC[C@H](O)/C=C/C1=C(CCCCCCC(=O)O)C(=O)CC1 | 88.6* | -15.3 | 26.8 | 10.2 | -1.7 | 2.2
CCOC(=O)CSc1nnc(-c2ccccc2)o1 | 15.8 | -5.8 | 7.8 | 30.1 | 0.1 | 43.6*
COc1ccc(OC)c(CN(Cc2coc3ccccc3c2=O)CC2CCCO2)c1 (stereo not given) | 23.9 | . | 0.9 | . | . | .
Cc1cc(C)c2cc(CN(Cc3cccnc3)S(=O)(=O)c3ccc(C)c(Cl)c3)c(=O)[nH]c2c1 | -76.3 | . | 10.9 | . | . | .
COc1cccc(CN2CCN(C(=O)N3CCOCC3)[C@@H](C)C2)c1 | -30.5 | . | . | . | . | .
O=C(NC1CCCCC1)N(Cc1ccc(Cl)cc1)Cc1cc2cc3c(cc2[nH]c1=O)OCCO3 | -7.0 | . | 15.8 | . | . | .
CS(=O)(=O)N1CCC(C(=O)NC2CC3(CCCC3)Oc3ccccc32)CC1 (stereo not given) | -20.6 | . | 2.8 | . | . | .
O=C(CCC(=O)N/N=C/c1ccc(Br)s1)NCc1ccccc1 | 6.3 | 20.4 | -0.4 | 44.2* | 28.6 | 9.9
Cc1ccc2c(c1)C=CC(C)N2C(=O)c1ccccc1 (stereo not given) | 64.1* | 4.7 | 6.5 | -1.2 | -18.0 | 4.4
O=C(OCC(=O)c1ccc(Cl)s1)c1ccc2ccccc2n1 | 16.3 | 22.4 | 6.1 | 42.7* | 32.6 | 13.7
CC(c1ccccc1F)n1cc(C(=O)NCCN2CCCC2)nn1 (stereo not given) | -29.0 | . | 1.4 | . | . | .
NC(=O)c1c(N)sc2c1CCC2 | -12.2 | 17.3 | 4.2 | 41.2* | 20.2 | 8.0
COC(=O)c1c(NC(=O)CN2CCOCC2)sc2c1CCC(C)C2 (stereo not given) | 61.4* | -17.2 | 5.3 | 14.4 | 7.7 | -1.6
SMILES | EP2 mod | KLK5 inh | PGE2 EP2 inh | FXIIa inh | Thrombin inh | FXIa inh 1536
CCc1nc2ccccc2c(C(=O)O)c1C | 9.0 | -3.3 | 3.9 | -3.4 | 1.6 | -0.2
COc1ccc(Cl)cc1-n1nnnc1-c1ccccc1Cl | 37.7 | . | 7.7 | . | . | .
CCOC(=O)CSc1nnc(-c2ccco2)n1-c1ccccc1 | -3.1 | -6.9 | 18.5 | 11.5 | 0.1 | 1.8
COc1cccc(NC(=O)Nc2ccc3c(c2)N(C)C(=O)CS3)c1 | -36.4 | -0.7 | 42.3* | 11.8 | 2.0 | 4.6
CC(=O)c1[nH]c(C)c(C(C)=O)c1C | 7.4 | 47.4* | 8.9 | 30.4 | 7.7 | 2.9
CN1CCC[C@H]1c1cccnc1.O=C(O)c1ccccc1O.O=C([OH2+])c1ccccc1O.O=C([OH2+])c1ccccc1O.O=C([OH2+])c1ccccc1O.[Mn] | 31.0 | . | 41.9* | . | . | .
O=C(NCC(c1ccc(F)cc1)N1CCOCC1)c1ccc(C(=O)c2ccccc2)cc1 (stereo not given) | -18.3 | 1.8 | 5.9 | 12.3 | 2.0 | 2.7
CCOC(=O)Cn1nnnc1C(CC)N(Cc1cc2ccc(C)cc2[nH]c1=O)C1CCCCC1 (stereo not given) | 40.3 | . | 17.2 | . | . | .
COc1ccc(/C=C/C(=O)NC(=S)Nc2ccc(S(=O)(=O)Nc3cc(OC)ncn3)cc2)cc1 | -76.8 | 1.7 | 63.9* | 8.4 | -2.2 | 5.5
Fc1cccc(COc2ccccc2C(=S)N2CCCC2)c1 | 34.1 | -10.2 | 3.8 | 3.5 | -2.3 | -5.2
N#CCSc1nc2ccccc2c(=O)n1CCC(=O)NC1CCCCC1 | 12.8 | -21.9 | 6.5 | 19.7 | 4.4 | 5.7
COC(=O)[C@@H]1O[C@H](SCCN)[C@@H](O)[C@H](O)[C@H]1O | 21.0 | . | 49.9* | . | . | .
CCCCOc1ccc(NC(=O)Cn2nc(-c3ccco3)cc(N)c2=O)cc1 | 17.8 | . | 7.5 | . | . | .
O=S(=O)(NC1CCCC1)c1ccc(S(=O)(=O)N2CCN(Cc3ccccc3)CC2)cc1 | -3.5 | . | 10.9 | . | . | .
COc1cc(/C=N/NC(=O)c2ccc(CN3C(=O)c4cccc5cccc3c45)cc2)cc(OC)c1O | -26.2 | 24.3 | 6.2 | 26.6 | 12.7 | 50.3*
COc1ccc(CN(Cc2coc3ccccc3c2=O)CC2CCCO2)cc1OC (stereo not given) | -2.3 | . | 0.5 | . | . | .
Cc1cc(=O)n2[nH]c(CC(=O)N3C4CCC3CC(c3ccc(F)cc3)C4)nc2n1 (stereo not given) | -0.8 | . | 4.0 | . | . | .
NC(=O)NC(=O)CSc1nc2sc(-c3ccccc3)cc2c(=O)n1-c1ccccc1 | 64.5* | 1.5 | 3.4 | 9.3 | 0.0 | -0.7
ClC(Cl)(c1nnnn1-c1ccccc1)c1nnnn1-c1ccccc1 | -41.7 | -13.3 | 80.7* | 9.7 | -8.5 | 5.2
COc1ccccc1NS(=O)(=O)c1ccc(O)c(C(=O)OCC(=O)c2ccc(Cl)cc2Cl)c1 | 3.7 | 32.3 | 2.5 | 31.7 | 28.9 | 49.2*
COc1ccc(NC(=O)CSc2ncc(-c3ccccc3)n2C)c(OC)c1 | -54.6 | . | 13.3 | . | . | .
O=C(O)CCN1C(=O)C2C3c4ccccc4C(c4ccccc43)[C@@H]2C1=O (stereo not given in full) | 19.3 | 29.7 | 8.3 | 46.0* | 23.3 | 30.8
CC12CCC(c3c(C(=O)Nc4nccs4)nn(-c4ccccc4)c31)C2(C)C (stereo not given) | 31.7 | 52.0* | 10.1 | 22.1 | 13.8 | 11.5
CCc1nccn1C(=O)c1cnn2c(C(F)F)cc(-c3ccccc3)nc12 | -24.6 | 2.3 | 11.7 | 16.1 | 76.3* | 11.4
CCc1cccc(CC)c1NC(=O)c1cccc(N)c1 | -1.6 | -20.1 | 8.0 | 3.9 | 45.7* | -12.7
Oc1ccc(/C=C/c2nc(-c3ccccc3O)n(-c3ccccc3)n2)cc1 | 64.7* | -10.9 | 13.1 | 9.7 | 0.0 | -7.9

Bioassay records (PubChem)
